Active and inactive are the calls of the source. The calls are words filed in the database; no cut-off is given here.
Tests used:
[1] = Cytotoxicity against human RPE-1 cells assessed as reduction in cell viability measured after 24 hrs by MTT assay; format: toxicity, cell-based; conditions: RPE-1 cells (TERT-RPE1)
MCF7 [2] = experiment: Cytotoxicity against human MCF7 cells assessed as reduction in cell viability measured after 24 hrs by MTT assay; format: functional, cell-based; conditions: MCF7, 24 h
MCF7 [3] = experiment: Induction of apoptosis in human MCF7 cells assessed as increase in red fluorescence at IC50 measured after 24 hrs by propidium iodide staining based confocal laser scanning microscopy; format: functional, cell-based
How it was run: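 Following 24 h treatment, MCF7 cells incubated with propidium iodide, which binds DNA of apoptotic and necrotic cells; red fluorescence read by confocal microscopy against non-treated cells.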

MCF7 [4] = experiment: Induction of mitochondrial outer membrane damage in human MCF7 cells assessed as morphological changes by measuring appearance of fragmented punctate structure at IC50 measured after 24 hrs by mitotracker red based confocal microscopy; format: cell-based
MCF7 [5] = experiment: Induction of ROS generation in human MCF7 cells assessed as increase in red fluorescence at IC50 measured after 24 hrs by MitoSox dye based confocal microscopy; format: functional, cell-based
How it was run: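 MCF7 cells exposed 24 h, then stained with MitoSox, which gives red fluorescence with sub-cellular superoxide; signal compared with non-treated control cells by confocal microscopy.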

MCF7 [6] = experiment: Induction of ROS generation in human MCF7 cells assessed as increase in green fluorescence measured after 24 hrs by H2DCFDA dye based confocal microscopy relative to control; format: functional
How it was run: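 After 24 h treatment, MCF7 cells stained with H2DCFDA, which reacts with sub-cellular ROS to give green fluorescent DCF; imaged by confocal microscopy; green signal expressed as fold over non-treated control cells.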

MCF7 [7] = experiment: Induction of apoptosis in human MCF7 cells assessed as reduction in Bcl-2 expression measured after 24 hrs by Western blot analysis; format: functional, cell-based
How it was run: (§1)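 MCF7 cells treated 24 h; whole-cell proteins separated by gel electrophoresis and Bcl-2 and caspase-3 detected by Western blot, compared with control cells.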

MCF7 [8] = experiment: Induction of apoptosis in human MCF7 cells assessed as reduction in caspase-3 expression measured after 24 hrs by Western blot analysis; format: functional, cell-based; how it was run: as §1
MCF7 [9] = experiment: Induction of mitochondrial outer membrane damage in human MCF7 cells assessed as increase in mitochondrial depolarization by measuring increase in green fluorescence measured after 24 hrs by JC1 dye based confocal microscopy; format: cell-based
How it was run: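 MCF7 cells treated 24 h, then incubated with JC1 (green monomer emission 525 nm, red aggregate 590 nm); confocal imaging, depolarization expressed as J-monomer:J-aggregate ratio versus non-treated control.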

MCF7 [10] = experiment: Induction of mitochondrial outer membrane damage in human MCF7 cells assessed as increase in mitochondrial depolarization by measuring reduction in red fluorescence measured after 24 hrs by TMRM dye based confocal microscopy; format: cell-based
How it was run: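 Mitochondrial damage probe: after 24 h exposure MCF7 cells loaded with TMRM, which stains undamaged mitochondria and is effluxed after damage; red fluorescence read by confocal microscopy against non-treated cells.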

MCF7 [11] = experiment: Induction of mitochondrial outer membrane damage in human MCF7 cells assessed as morphological changes by measuring elongated mitochondria at IC50 measured after 24 hrs by mitotracker red based confocal microscopy; format: cell-based
MCF7 [12] = experiment: Induction of mitochondrial outer membrane damage in human MCF7 cells assessed as morphological changes by measuring appearance of threadlike structure at IC50 measured after 24 hrs by mitotracker red based confocal microscopy; format: cell-based

COc1ccc([P+](CCCCCOC(=O)Cc2c(C)n(C(=O)c3ccc(Cl)cc3)c3ccc(OC)cc23)(c2ccc(OC)cc2)c2ccc(OC)cc2)cc1
IC50 at 24 h [1]: 35.2 µM
IC50 (MCF7 [2]): 4.5 µM

CC(C)Cc1ccc(C(C)C(=O)OCCCCC[P+](c2ccccc2)(c2ccccc2)c2ccccc2)cc1 (stereo not drawn)
Activity (MCF7 [3]): Active
Activity (MCF7 [4]): Active
IC50 at 24 h [1]: > 40 µM
IC50 (MCF7 [2]): 10.3 µM
Activity (MCF7 [5]): Active
fold change (FC) (MCF7 [6]): 3.2
Activity (MCF7 [7]): Active
Activity (MCF7 [8]): Active
Activity (MCF7 [9]): Active
Activity (MCF7 [10]): Active

COc1ccc2c(c1)c(CC(=O)OCCCCC[P+](c1ccc(F)cc1)(c1ccc(F)cc1)c1ccc(F)cc1)c(C)n2C(=O)c1ccc(Cl)cc1
IC50 at 24 h [1]: 11.2 µM
IC50 (MCF7 [2]): 25.7 µM

CC(C)Cc1ccc(C(C)C(=O)O)cc1 (stereo not drawn) [IBUPROFEN]
IC50 at 24 h [1]: > 40 µM
IC50 (MCF7 [2]): > 50 µM
fold change (FC) (MCF7 [6]): 1.3
Activity (MCF7 [11]): Active
Activity (MCF7 [12]): Active
Activity (MCF7 [9]): Active
Activity (MCF7 [10]): Active

COc1ccc([P+](CCCCCOC(=O)C(C)c2ccc(CC(C)C)cc2)(c2ccc(OC)cc2)c2ccc(OC)cc2)cc1 (stereo not drawn)
IC50 at 24 h [1]: > 40 µM
IC50 (MCF7 [2]): 32 µM

CC(C)Cc1ccc(C(C)C(=O)OCCCCC[P+](c2ccc(F)cc2)(c2ccc(F)cc2)c2ccc(F)cc2)cc1 (stereo not drawn)
IC50 at 24 h [1]: 35 µM
IC50 (MCF7 [2]): > 50 µM

COc1ccc2c(c1)c(CC(=O)OCCCCC[P+](c1ccccc1)(c1ccccc1)c1ccccc1)c(C)n2C(=O)c1ccc(Cl)cc1
Activity (MCF7 [3]): Active
Activity (MCF7 [4]): Active
IC50 at 24 h [1]: 22 µM
IC50 (MCF7 [2]): 1 µM
Activity (MCF7 [5]): Active
fold change (FC) (MCF7 [6]): 2.4
Activity (MCF7 [7]): Active
Activity (MCF7 [8]): Active
Activity (MCF7 [9]): Active
Activity (MCF7 [10]): Active

COc1ccc2c(c1)c(CC(=O)OCCCCC[P+](c1ccc(C)cc1)(c1ccc(C)cc1)c1ccc(C)cc1)c(C)n2C(=O)c1ccc(Cl)cc1
IC50 at 24 h [1]: 10.2 µM
IC50 (MCF7 [2]): 5.8 µM

Cc1ccc([P+](CCCCCOC(=O)C(C)c2ccc(CC(C)C)cc2)(c2ccc(C)cc2)c2ccc(C)cc2)cc1 (stereo not drawn)
IC50 at 24 h [1]: > 40 µM
IC50 (MCF7 [2]): 25.6 µM

COc1ccc2c(c1)c(CC(=O)O)c(C)n2C(=O)c1ccc(Cl)cc1 [INDOMETHACIN]
IC50 at 24 h [1]: > 40 µM
IC50 (MCF7 [2]): > 50 µM
fold change (FC) (MCF7 [6]): 2.4
Activity (MCF7 [11]): Active
Activity (MCF7 [7]): Active
Activity (MCF7 [12]): Active
Activity (MCF7 [8]): Active
Activity (MCF7 [9]): Active
Activity (MCF7 [10]): Active
